ChEMBL document CHEMBL2086236, “Discovery of pyrrolo[3,2-c]quinoline-4-one derivatives as novel hedgehog signaling inhibitors” (Bioorg Med Chem, 2012)
pIC50: −log10 of the molar value.

Assays:
[1] = molecular target: Sonic hedgehog protein (Mus musculus, UniProt Q62226); assay: Inhibition of recombinant mouse Shh expressed in […] assessed as inhibition of Gli1 expression after 48 hrs by luciferase reporter gene assay; assay type: cell-based, NIH/3T3
Outline: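 NIH3T3 cells stably carrying a Gli-luciferase reporter (kept in DMEM/10% FBS, 500 µg/mL G418) were seeded on collagen-coated plates overnight. Compounds (final 0.03–1000 nM, n = 4 wells) were added with recombinant mouse Shh-N at final 1 µg/mL in 5.8% FBS, then incubated 48 h. Controls were 0.1% DMSO ± Shh-N (n = 10). Read-out was luciferase luminescence; IC50 is the mean of four measurements.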

[2] = Clearance in mouse hepatic microsomes by LC-MS/MS analysis; assay type: ADME, Microsome; settings: liver microsomes, read-out: CLH
Outline: (§1)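 Liver microsomes (0.2 mg protein/mL) were incubated with 1 µmol/L test compound in 50 mmol/L potassium phosphate, pH 7.4. The reaction was started with an NADPH-generating system (MgCl₂, glucose-6-phosphate, β-NADP+, G6P dehydrogenase) added at 20% of the reaction volume. Clearance was reported in µL/min/mg.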

[3] = Clearance in human hepatic microsomes by LC-MS/MS analysis; assay type: ADME, Microsome; settings: liver microsomes, read-out: CLH; outline: as §1
[4] = molecular target: Voltage-gated inwardly rectifying potassium channel KCNH2 (Homo sapiens, UniProt Q12809); assay: inhibition of human ERG
Voltage-gated inwardly rectifying potassium channel KCNH2, sequence (Q12809 whole entry): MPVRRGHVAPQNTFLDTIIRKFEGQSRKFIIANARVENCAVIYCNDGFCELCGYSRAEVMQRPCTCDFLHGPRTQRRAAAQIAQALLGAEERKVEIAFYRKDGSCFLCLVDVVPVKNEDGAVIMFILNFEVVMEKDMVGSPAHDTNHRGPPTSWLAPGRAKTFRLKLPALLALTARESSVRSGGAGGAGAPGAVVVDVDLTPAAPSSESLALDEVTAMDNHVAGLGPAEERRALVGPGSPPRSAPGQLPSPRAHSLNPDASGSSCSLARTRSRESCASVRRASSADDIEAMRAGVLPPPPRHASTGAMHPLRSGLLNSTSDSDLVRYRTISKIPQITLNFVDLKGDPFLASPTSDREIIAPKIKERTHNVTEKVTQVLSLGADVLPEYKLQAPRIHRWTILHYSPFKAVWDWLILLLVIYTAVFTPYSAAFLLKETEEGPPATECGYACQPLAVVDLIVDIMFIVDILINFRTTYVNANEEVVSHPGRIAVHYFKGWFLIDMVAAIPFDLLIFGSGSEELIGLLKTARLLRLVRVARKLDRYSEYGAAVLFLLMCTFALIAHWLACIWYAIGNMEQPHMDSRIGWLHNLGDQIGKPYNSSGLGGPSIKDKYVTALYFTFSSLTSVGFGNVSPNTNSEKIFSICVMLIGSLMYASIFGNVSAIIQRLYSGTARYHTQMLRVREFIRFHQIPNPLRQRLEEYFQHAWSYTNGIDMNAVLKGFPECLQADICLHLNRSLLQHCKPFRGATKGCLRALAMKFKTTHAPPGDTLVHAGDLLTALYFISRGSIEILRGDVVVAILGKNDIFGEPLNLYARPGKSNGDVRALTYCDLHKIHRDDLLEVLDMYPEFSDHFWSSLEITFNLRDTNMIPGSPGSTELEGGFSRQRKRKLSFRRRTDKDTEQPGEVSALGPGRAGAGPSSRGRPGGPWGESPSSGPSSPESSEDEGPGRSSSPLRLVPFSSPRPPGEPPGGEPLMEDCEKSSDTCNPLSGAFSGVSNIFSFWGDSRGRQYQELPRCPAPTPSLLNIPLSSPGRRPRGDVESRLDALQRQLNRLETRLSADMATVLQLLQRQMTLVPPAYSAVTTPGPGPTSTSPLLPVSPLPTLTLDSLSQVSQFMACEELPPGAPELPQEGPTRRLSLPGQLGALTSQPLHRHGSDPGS

[5] = system: Mus musculus; assay: Toxicity against Ptch+/- p53-/- double-mutant mouse medulloblastoma allograft model assessed as body weight loss at 6.25 mg/kg, po bid for 2 weeks; assay type: organism-based; parameters: dose 6.25 mg/kg, route oral; settings: in vivo, 336 h
Outline: (§2)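 Nude mice carrying subcutaneous Ptch+/- p53-/- medulloblastoma allografts (passaged in vivo) were dosed orally twice daily for 2 weeks, suspended in 0.5% methylcellulose, vs vehicle, once tumors reached an average of 150–250 mm³. Tumors were measured by caliper, with V = (a × b²)/2. T/C% = mean treated (Vend−Vstart)/control (Vend−Vstart) × 100. Body weight was followed. Points are mean SD of duplicates; 1-tailed Dunnett's test vs controls.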

[6] = system: Mus musculus; assay: In vivo inhibition of Shh signalling in mouse xenografted with PAN-04 cells assessed as Gli1 expression at 25 mg/kg, po bid measured after 24 hrs post first dose relative to control; values are per cent of control; settings: PAN-04, po
[7] = Antitumor activity against Ptch+/- p53-/- double-mutant mouse medulloblastoma allograft model assessed as tumor growth rate at 6.25 mg/kg, po bid for 2 weeks measured up to 21 days relative to control; assay type: functional, Medulloblastoma cell; outline: as §2
[8] = Binding affinity to human Smo expressed in 293T cells after 1 hr by fluorescence analysis; assay type: cell-based
Outline: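 293T cells were transiently transfected overnight with HA-tagged human Smo, then plated at 6×10⁴ cells/well. Compounds (final 0.03–1000 nM) were incubated 1 h with 2 nM BODIPY-cyclopamine, n = 3 wells per concentration. Media or excess unlabelled cyclopamine set the 0%/100% inhibition controls (n = 5). Cell fluorescence was read by flow cytometry after Versene detachment.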

Sonic hedgehog protein, sequence (Q62226 25-198 limits assumed): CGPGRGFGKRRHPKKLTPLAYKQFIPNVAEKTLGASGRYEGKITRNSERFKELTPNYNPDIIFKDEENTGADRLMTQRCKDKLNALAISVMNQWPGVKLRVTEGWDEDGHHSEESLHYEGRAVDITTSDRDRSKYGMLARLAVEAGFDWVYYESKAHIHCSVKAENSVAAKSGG

pIC50 [1] | microsomal CLint [2] | microsomal CLint [3] | pIC50 [8] | Compound | inhibition (INH) [4] | Activity [5] | level, % of control at 25 mg/kg [6] | Activity [7]
< 7.00 | < 1 µL/min/mg | 3 µL/min/mg | – | CCC(=O)Cn1c(=O)c2c(OC)c(C(=O)NC3CCN(CCO)CC3)n(C)c2c2ccccc21 | – | – | – | –
8.29 | – | – | – | COc1c(C(=O)NCCN2CCCC2)sc2c1c(=O)n(CC(=O)c1ccccc1)c1ccccc21 | – | – | – | –
< 6.00 | – | – | – | COc1c(C(=O)NCCN2CCCC2)oc2c1c(=O)n(CC(=O)c1ccccc1)c1ccccc21 | – | – | – | –
8.54 | 95 µL/min/mg | 14 µL/min/mg | – | COc1c(C(=O)NCCN2CCCC2)n(C)c2c1c(=O)n(CC(=O)c1ccccc1)c1ccccc21 | – | – | – | –
8.15 | 155 µL/min/mg | 26 µL/min/mg | – | CCOc1c(C(=O)NCCN2CCCC2)n(C)c2c1c(=O)n(CC(=O)c1ccccc1)c1ccccc21 | – | – | – | –
8.02 | 192 µL/min/mg | 30 µL/min/mg | – | COc1c(C(=O)NCCN2CCCCC2)n(C)c2c1c(=O)n(CC(=O)c1ccccc1)c1ccccc21 | – | – | – | –
7.66 | 237 µL/min/mg | 73 µL/min/mg | – | COc1c(C(=O)NCCN2CCOCC2)n(C)c2c1c(=O)n(CC(=O)c1ccccc1)c1ccccc21 | – | – | – | –
7.68 | 10 µL/min/mg | 2 µL/min/mg | – | COc1c(C(=O)NC2CCNCC2)n(C)c2c1c(=O)n(CC(=O)c1ccccc1)c1ccccc21 | – | – | – | –
8.18 | 9 µL/min/mg | 6 µL/min/mg | – | COc1c(C(=O)NC2CCN(CCO)CC2)n(C)c2c1c(=O)n(CC(=O)c1ccccc1)c1ccccc21 | Active | – | – | –
8.34 | 11 µL/min/mg | < 1 µL/min/mg | 7.39 | COc1c(C(=O)NC2CCN(C(=O)CO)CC2)n(C)c2c1c(=O)n(CC(=O)c1ccccc1)c1ccccc21 | Not Active | Non-toxic | 5% | 3%
6.82 | 48 µL/min/mg | 72 µL/min/mg | – | COc1c(C(=O)NC2CCN(CCO)CC2)n(C)c2c1c(=O)n(CCc1ccccc1)c1ccccc21 | – | – | – | –
